According to ChEMBL document CHEMBL1146487, “New cytotoxic clerodane diterpenoids from the leaves and twigs of Casearia membranacea” (J Nat Prod, 2004):
pIC50: −log10 of the molar value.

Assays:
[1] = Cytotoxicity against human Hep3B cells after 48 hrs by SRB assay; type: functional, cell-based, Hep 3B2
Summary of the method: (§1)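 Cells seeded in RPMI 1640 with 5% FBS at 37 °C, 5% CO2. A time-zero plate set fixed with TCA at 24 h. Drug added, then 48 h further incubation. Cold-TCA fixation, 0.4% w/v SRB in 1% acetic acid for 10 min, acetic acid washes, dye dissolved in 10 mM Tris base, A515 read. IC50 = concentration giving 50% absorbance reduction versus untreated cells.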

PC-3 = assay: Cytotoxicity against human PC3 cells after 48 hrs by SRB assay; type: functional, cell-based; settings: PC-3, 48 h; summary of the method: as §1

Row | Compound | pIC50 [1] | pIC50 (PC-3)
1 | C=CC(=C)CC[C@]1(C)[C@H]2C[C@H](OC(=O)C(C)CC)C=C3[C@H](OC(=O)CCC)O[C@H](OC(C)=O)[C@@]32[C@H](OC(C)=O)[C@H](OC(C)=O)[C@@H]1C (stereo not given in full) | 4.77 | 4.89
2 | C=CC(=C)CC[C@]1(C)[C@H]2C[C@H](OC(=O)C(C)CC)C=C3[C@H](OC(C)=O)O[C@H](OC(C)=O)[C@@]32[C@H](OC(=O)c2cccnc2)C[C@@H]1C (stereo not given in full) | 4.97 | 4.89
3 | C=CC(=C)CC[C@]1(C)[C@H]2C[C@H](OC(=O)C(C)CC)C=C3[C@H](OC(C)=O)O[C@H](OC(C)=O)[C@@]32[C@H](O)C[C@@H]1C (relative stereo) | 5.62 | 5.74
4 | C=CC(=C)CC[C@]1(C)[C@H]2C[C@H](OC(=O)C(C)CC)C=C3[C@H](OC(=O)CCC)O[C@H](OC(C)=O)[C@@]32[C@H](O)C[C@@H]1C (relative stereo) [CASEAMEMBRIN A] | 5.64 | 5.82
5 | C=CC(=C)CC[C@]1(C)[C@H]2C[C@H](OC(=O)C(C)CC)C=C3[C@H](OC)O[C@H](OC(C)=O)[C@@]32[C@H](O)C[C@@H]1C (relative stereo) [CASEAMEMBRIN B] | 4.74 | 4.65
6 | C=CC(=C)CC[C@]1(C)[C@H]2C[C@H](OC(=O)C(C)CC)C=C3[C@H](OC(=O)CCC)O[C@H](OC(C)=O)[C@@]32[C@H](O)[C@H](O)[C@@H]1C (relative stereo) [CASEAMEMBRIN C] | 6.10 | 6.22
7 | C=CC(=C)CC[C@]1(C)[C@H]2C[C@H](OC(=O)C(C)CC)C=C3[C@H](OC(=O)CCC)O[C@H](OC(C)=O)[C@@]32[C@H](O)[C@H](OC(C)=O)[C@@H]1C (relative stereo) [CASEAMEMBRIN D] | 5.72 | 5.62
8 | C=CC(=C)CC[C@]1(C)[C@H]2C[C@@H](OC(=O)C(C)CC)C=C3[C@H](OC(C)=O)O[C@H](OC(C)=O)[C@@]32[C@H](O)C[C@@H]1C (relative stereo) [CASEAMEMBRIN E] | 5.59 | 5.54
9 | C=CC(=C)CC[C@]1(C)[C@H]2C[C@H](OC(=O)C(C)CC)C=C(C=O)[C@@]2(C=O)[C@H](O)C[C@@H]1C (relative stereo) [CASEAMEMBRIN F] | 4.83 | 5.52
10 | CC(=O)O[C@H]1C(=O)[C@@]2(C)[C@H]([C@H](OC(=O)c3ccccc3)[C@]3(O)C[C@H](OC(=O)[C@H](O)[C@@H](NC(=O)c4ccccc4)c4ccccc4)C(C)=C1C3(C)C)[C@]1(OC(C)=O)CO[C@@H]1C[C@@H]2O [PACLITAXEL] | 7.51 | 7.80
